We go through ten compounds from ChEMBL document CHEMBL1154329, “Structure and cytotoxicity of arnamial and related fungal sesquiterpene aryl esters” (J Nat Prod, 2009).

Structures are written as SMILES. Active and inactive are the calls of the source. The calls are words filed in the database; no cut-off is given here. Starred links: 1 amine or outer side, 2 acyl side, 3 side chain; linkers in the order of their positions; H or OH if unused. Positions of bridges follow the written chain, without caps; N, C: chain ends. Non-standard residues stand in square brackets, D forms with d. Residues, ends and D or L forms follow the SMILES beside them. Chains are numbered I, II in the order given. Actinocin(1to9) = Cc1c2oc3c(C)ccc(C(=O)[*:2])c3nc-2c(C(=O)[*:1])c(N)c1=O; NMeV = CN[C@H](C(=O)O)C(C)C; Sar = CNCC(=O)O A value given as a limit tells only on which side of the number the result lay.

Assay [1] concerns HCT-116. The experiment in a line: Cytotoxicity against human HCT116 cells at <=100 uM after 48 hrs by MTT assay. The class given is functional, cell-based. Summed up:
(§1)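 All four lines kept in RPMI 1640 with 10% FBS, 1% GlutaMAX, penicillin/streptomycin. Cells seeded at (2.5-5.0) × 10^4 per well and held overnight at 37 °C. Compounds added as 2-fold DMSO dilutions, top final concentration 100 µM, 0.5% DMSO final. Triplicates, 48 h, 37 °C, 5% CO2. MTT 1 mg/mL added for 3 h. IC50 is the mean of three replicate experiments.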
On the technique in general: Tetrazolium dyes change colour on reduction, which living cells bring about.

The subject of assay [2] is MCF7. The assay can be described thus: Cytotoxicity against human MCF7 cells at <=100 uM after 48 hrs by MTT assay. The class given is functional, cell-based. Summed up: as §1
Assay [3] concerns Jurkat. The assay can be described thus: Cytotoxicity against human Jurkat T cells at <=100 uM after 48 hrs by MTT assay. The class given is functional, cell-based. Summed up: as §1
Assay [4] has as its system CCRF-CEM. The experiment in a line: Cytotoxicity against human CCRF-CEM cells at <=100 uM after 48 hrs by MTT assay. The class given is functional, cell-based. Summed up:
as §1

Assay [5] deals with Jurkat. The experiment in a line: Induction of apoptosis in human Jurkat T cells assessed as activation of caspase3 at 0.3 uM after 6 hrs relative to control. The class given is functional. Summed up:
(§2)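 Jurkat T cells at 1 × 10^6 cells/mL treated for 6 h, then centrifuged at 4 °C, washed and homogenized. Caspase-3 activity read with DEVD-AMC substrate at 200 nM. Rate of fluorescence increase normalized to Bradford protein, expressed as fold over untreated cells. Three independent experiments.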

Assay [6] deals with Jurkat. The assay can be described thus: Induction of apoptosis in human Jurkat T cells assessed as increase in DNA fragmentation at 0.33 uM after 6 hrs by ELISA relative to control. The class given is functional. Summed up: (§3)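 Jurkat T cells at 1 × 10^6 cells/mL exposed for 6 h. DNA fragmentation measured as histone-DNA complexes by histone ELISA and expressed as fold increase over untreated cells.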
(In general: An ELISA detects its analyte on a solid surface through an enzyme-linked reagent.)

For assay [7], the system named is Jurkat. The experiment in a line: Cytotoxicity against human Jurkat T cells after 48 hrs by MTT assay. It is filed as functional, cell-based. Summed up: as §1
Assay [8] has as its system HCT-116. The assay can be described thus: Cytotoxicity against human HCT116 cells after 48 hrs by MTT assay. The class given is functional, cell-based. To be noted: HCT-116, 48 h. Summed up:
as §1

Assay [9] has as its system MCF7. The experiment in a line: Cytotoxicity against human MCF7 cells after 48 hrs by MTT assay. As to conditions: MCF7, 48 h. It is filed as functional, cell-based. Summed up:
as §1

Assay [10] deals with CCRF-CEM. The assay can be described thus: Cytotoxicity against human CCRF-CEM cells after 48 hrs by MTT assay. It is filed as functional, cell-based. Summed up: as §1
The test system of assay [11] is Jurkat. The assay can be described thus: Induction of apoptosis in human Jurkat T cells assessed as activation of caspase3 at 10 uM after 6 hrs relative to control. It is filed as functional. Summed up:
as §2

The test system of assay [12] is Jurkat. The experiment in a line: Induction of apoptosis in human Jurkat T cells assessed as increase in DNA fragmentation at 10 uM after 6 hrs by ELISA relative to control. The class given is functional. Summed up: as §3

For the compound `COc1cc(C)c(C(=O)O[C@@H]2C[C@]3(C)[C@H]4[C@@H](O)C(C)(C)C[C@@]4(O)C=C(CO)[C@]23O)c(O)c1`, the outcome with HCT-116 [1], in the assay with MCF7 [2], in the assay with Jurkat [3] and with CCRF-CEM [4] was inactive.
`Cc1c2oc3c(C)ccc(C(=O)N[C@@H]4C(=O)N[C@H](C(C)C)C(=O)N5CCC[C@H]5C(=O)N(C)CC(=O)N(C)[C@@H](C(C)C)C(=O)O[C@@H]4C)c3nc-2c(C(=O)N[C@@H]2C(=O)N[C@H](C(C)C)C(=O)N3CCC[C@H]3C(=O)N(C)CC(=O)N(C)[C@@H](C(C)C)C(=O)O[C@@H]2C)c(N)c1=O` [DACTINOMYCIN] (I: T[dV]P[Sar][NMeV] / II: T[dV]P[Sar][NMeV]; ester I:1-I:C, II:1-II:C; linker I:N-II:N via Actinocin(1to9)): the “fold change (FC)” value in the assay with Jurkat [5] stood at 5.7; in the assay with Jurkat [6], 4.3.
`COc1cc(O)c(C(=O)O[C@@H]2C[C@@]3(C)C2=C(C=O)[C@@H](O)[C@@H]2CC(C)(C)C[C@@H]23)c(C)c1Cl` [ARNAMIAL]: the IC50 with Jurkat [7] came out at 3.93 µM; with HCT-116 [8], 10.7 µM; in the assay on MCF7 [9], 15.4 µM; in the assay with CCRF-CEM [10] it was 8.91 µM. For the same compound, the entries for the “fold change (FC)” value in the assay with Jurkat [11] and in the assay with Jurkat [12] were 18.1 and 4.5, respectively.
As for `Cc1cc(O)cc(O)c1C(=O)O`, the result in the assay with HCT-116 [1], in the assay on MCF7 [2], in the assay on Jurkat [3] and with CCRF-CEM [4] was inactive.
For the compound `COc1cc(O)c(C(=O)O[C@@H]2C[C@]3(C)[C@H]4[C@@H](O)C(C)(C)C[C@@]4(O)C=C(C=O)[C@]23O)c(C)c1Cl` [MELLEDONAL C], the IC50 in the assay with Jurkat [7] was 58.8 µM; in the assay with HCT-116 [8], greater than 100 µM; with MCF7 [9] it was greater than 100 µM; with CCRF-CEM [10], 14.8 µM.
`COc1cc(C)c(C(=O)O)c(O)c1`: the result with HCT-116 [1], in the assay with MCF7 [2], in the assay on Jurkat [3] and in the assay on CCRF-CEM [4] was inactive.
For `Cc1cc(O)cc(O)c1C(=O)O[C@@H]1C[C@]2(C)[C@H]3[C@@H](O)C(C)(C)C[C@@]3(O)C=C(CO)[C@]12O`, the outcome with HCT-116 [1], in the assay on MCF7 [2], with Jurkat [3] and in the assay with CCRF-CEM [4] was inactive.
For the compound `COc1cc(O)c(C(=O)O[C@@H]2C[C@]3(C)[C@H]4[C@@H](O)C(C)(C)C[C@@]4(O)C=C(CO)[C@]23O)c(C)c1Cl` [MELLEOLIDE D], the half-inhibitory concentration (IC50) in the assay on Jurkat [7] is greater than 100 µM; in the assay with HCT-116 [8], greater than 100 µM; with MCF7 [9], greater than 100 µM; with CCRF-CEM [10] it was 61.7 µM.
Turning to `Cc1cc(O)cc(O)c1C(=O)O[C@@H]1C[C@]2(C)[C@@H]3[C@H](C=C(C=O)[C@]12O)CC(C)(C)[C@@H]3O`, the IC50 in the assay on Jurkat [7] is 86.2 µM; with HCT-116 [8], greater than 100 µM; with MCF7 [9], greater than 100 µM; in the assay on CCRF-CEM [10] it was 63.2 µM.
In the case of `Cc1cc(O)cc(O)c1C(=O)O[C@@H]1C[C@]2(C)[C@H]3[C@@H](O)C(C)(C)C[C@@]3(O)C=C(C=O)[C@]12O`, the outcome in the assay on HCT-116 [1], in the assay on MCF7 [2], with Jurkat [3] and in the assay with CCRF-CEM [4] was inactive.

What is called IC50 is the concentration at which inhibition is half-maximal. The low end stands for higher potency, the high end for lower potency.
